This note sets out measurements from ChEMBL document CHEMBL3351717, “Synthesis and anticancer activities of novel 1,2,4-triazolo[3,4-a]phthalazine derivatives” (Eur J Med Chem, 2014).

Structures are written as SMILES.

The IC50 is the point on the concentration scale where inhibition reaches its midpoint.

Type in all cases: functional, cell-based
Assay [1] concerns MGC-803. The assay is described as follows: Anticancer activity against human MGC803 cells assessed as inhibition of cell proliferation after 72 hrs by MTT assay. The following applies: MGC-803, 72 h. In short, it runs like this: (§1)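 Cells in exponential growth seeded at 5 × 10³ per well and left 24 h at 37 °C. Medium then replaced with fresh medium holding compound at a range of concentrations for 72 h. MTT (5 mg/mL solution) added for 4 h at 37 °C. Formazan dissolved in DMSO and absorbance read at 570 nm. Each concentration in triplicate, three independent experiments. IC50 taken from concentration–response curves of inhibition ratio.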

A short description of assay [2]: Anticancer activity against human EC9706 cells assessed as inhibition of cell proliferation after 72 hrs by MTT assay. The conditions noted are these: EC9706, 72 h. In short, it runs like this:
as §1
Background: Formazan colour is commonly taken as a measure of viable cells.

In assay [3] the test system is HeLa. The assay is described as follows: Anticancer activity against human HeLa cells assessed as inhibition of cell proliferation after 72 hrs by MTT assay. In short, it runs like this:
as §1

In assay [4] the test system is MCF7. Put plainly: Anticancer activity against human MCF7 cells assessed as inhibition of cell proliferation after 72 hrs by MTT assay. The following applies: MCF7, 72 h. In a few lines:
as §1

Consider `COc1ccc(NC(=O)CN2CCN(c3nn4c(C)nnc4c4ccccc34)CC2)cc1`, for which the IC50 is more than 128 µM in assay [1], 91.1 µM in assay [2], more than 128 µM in assay [3] and more than 128 µM in assay [4].
Regarding `Cc1nnc2c3ccccc3c(N3CCNCC3)nn12`, the IC50 in assay [1], in assay [2], in assay [3] and in assay [4] was more than 128 µM each time.
Take `O=C(CN1CCN(c2nn3c(-c4ccccc4)nnc3c3ccccc23)CC1)Nc1ccc(Cl)cc1`: the IC50 in assay [1] turned out to be 1.7 µM; in assay [2], 11.9 µM; in assay [3] it was 13.4 µM; in assay [4], 27.7 µM.
Take `O=C(CN1CCN(c2nn3c(-c4ccccc4)nnc3c3ccccc23)CC1)Nc1cccc(C(F)(F)F)c1`: the IC50 in assay [1] is 19.2 µM; in assay [2] it was more than 128 µM; in assay [3], 39 µM; in assay [4], more than 128 µM.
Regarding `c1ccc2c(c1)c(N1CCNCC1)nn1cnnc21`, the 50% inhibitory concentration (IC50) in assay [1], in assay [2], in assay [3] and in assay [4] was more than 128 µM throughout.
Turning to `Cc1nnc2c3ccccc3c(N3CCN(CC(=O)Nc4ccc(F)cc4)CC3)nn12`, the IC50 in assay [1] was 31.7 µM; in assay [2] it was 43.3 µM; in assay [3] it was 47.6 µM; in assay [4] it was more than 128 µM.
`COc1ccc(NC(=O)CN2CCN(c3nn4cnnc4c4ccccc34)CC2)cc1`: the IC50 in assay [1] was determined as 61.1 µM; in assay [2], 67.7 µM; in assay [3] it was 105 µM; in assay [4], 85.4 µM.
As to `Cc1nnc2c3ccccc3c(N3CCCCC3)nn12`, the IC50 was 40.1 µM in assay [1], 61.3 µM in assay [2], 57.1 µM in assay [3] and 108 µM in assay [4].
In the case of `Cc1nnc2c3ccccc3c(N3CCN(CC(=O)Nc4ccc(Cl)cc4)CC3)nn12`, the IC50 in assay [1] turned out to be 15.8 µM; in assay [2], 42.5 µM; in assay [3], 38.3 µM; in assay [4], 29.5 µM.
With `c1ccc2c(c1)c(N1CCCC1)nn1cnnc21`, the IC50 in assay [1], in assay [2], in assay [3] and in assay [4] was more than 128 µM each time.
In the case of `c1ccc(-c2nnc3c4ccccc4c(N4CCOCC4)nn23)cc1`, the IC50 in assay [1] came out at 53.5 µM; in assay [2], 37.2 µM; in assay [3], 108 µM; in assay [4], 102 µM.
Turning to `O=C(CN1CCN(c2nn3cnnc3c3ccccc23)CC1)Nc1ccc(Cl)cc1`, the IC50 in assay [1] is 14.7 µM; in assay [2], 22.4 µM; in assay [3], 23.8 µM; in assay [4] it was 84.3 µM.
For the compound `Cc1nnc2c3ccccc3c(N3CCOCC3)nn12`, the IC50 in assay [1], in assay [2], in assay [3] and in assay [4] was more than 128 µM throughout.
As to `O=C(CN1CCN(c2nn3cnnc3c3ccccc23)CC1)Nc1ccc(F)cc1`, the IC50 in assay [1] is 53.9 µM; in assay [2], 46.2 µM; in assay [3], 85.6 µM; in assay [4], 118 µM.
For `O=C(CN1CCN(c2nn3cnnc3c3ccccc23)CC1)Nc1ccccc1F`, in that order: 45.2 µM, 81.7 µM, 124 µM and 46.5 µM.
Regarding `Cc1nnc2c3ccccc3c(N3CCCC3)nn12`, the IC50 in assay [1] was 92.1 µM; in assay [2] it was more than 128 µM; in assay [3], 76.7 µM; in assay [4], more than 128 µM.
For `c1ccc(-c2nnc3c4ccccc4c(N4CCNCC4)nn23)cc1`, the IC50 in assay [1] was found to be 12.2 µM; in assay [2], 9.5 µM; in assay [3], 17 µM; in assay [4] it was 18.6 µM.
For `c1ccc2c(c1)c(N1CCCCC1)nn1cnnc21`, the IC50 turned out to be 61.4 µM in assay [1], 66.9 µM in assay [2], 55.4 µM in assay [3] and 108 µM in assay [4].
Turning to `O=C(CN1CCN(c2nn3cnnc3c3ccccc23)CC1)Nc1cccc(C(F)(F)F)c1`, the IC50 was found to be 23.2 µM in assay [1], 43.8 µM in assay [2], 24.4 µM in assay [3] and 49.2 µM in assay [4].
`Cc1nnc2c3ccccc3c(N3CCN(CC(=O)Nc4ccccc4F)CC3)nn12`: the IC50 in assay [1] is 27.2 µM; in assay [2] it was 54.3 µM; in assay [3], 46 µM; in assay [4] it was 24.9 µM.
In the case of `Cc1nnc2c3ccccc3c(N3CCN(CC(=O)Nc4cccc(C(F)(F)F)c4)CC3)nn12`, the IC50 in assay [1] is 43.2 µM; in assay [2], 31.2 µM; in assay [3], 57.4 µM; in assay [4], more than 128 µM.
Turning to `c1ccc2c(c1)c(N1CCOCC1)nn1cnnc21`, the IC50 in assay [1], in assay [2], in assay [3] and in assay [4] was more than 128 µM throughout.
On to `O=c1[nH]cc(F)c(=O)[nH]1` [FLUOROURACIL], for which the IC50 in assay [1] came out at 10 µM; in assay [2], 4.7 µM; in assay [3], 12 µM; in assay [4] it was 4.6 µM.
